Where “and” joins values, the source holds several entries; their conditions need not be identical. Identical values can stand only once.
Columns and labels:
Rattus norvegicus [1] = assay: In vivo Triglyceride lowering activity at dose as 0.025 % of the diet; format: functional
Procedure, shortened: (§1)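 Male CFE or CD-1 Sprague-Dawley rats, 140-150 g; 8 per control group, 4 per test group. Compound mixed into ground chow (w/w) via MeOH-CHCl3 (1:3) solution, solvent evaporated; controls got solvent-treated chow. Fed ad libitum 5 days, food intake monitored, killed fed and bled. Serum sterols and triglycerides by adapted autoanalyzer methods; mean percent of control, Student's t test.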

Rattus norvegicus [2] = assay: In vivo triglyceride lowering activity dosed at 0.05 % of the diet; format: functional; procedure, shortened: as §1
Rattus norvegicus [3] = assay: In vivo Sterol lowering activity at dose as 0.05 % of the diet; format: functional; procedure, shortened: as §1
Rattus norvegicus [4] = assay: In vivo sterol lowering activity dosed at 0.10 % of the diet; format: functional; procedure, shortened: as §1
Rattus norvegicus [5] = assay: In vivo Sterol lowering activity at dose as 0.025 % of the diet; format: functional; procedure, shortened: as §1
Rattus norvegicus [6] = assay: In vivo triglyceride lowering activity dosed at 0.10 % of the diet; format: functional; procedure, shortened: as §1
Rattus norvegicus [7] = assay: In vivo Sterol lowering activity at dose as 0.01 % of the diet.; format: functional; procedure, shortened: as §1
Rattus norvegicus [8] = assay: In vivo triglyceride lowering activity, dosed at 0.01 % of the diet.; format: functional; procedure, shortened: as §1
[9] = molecular target: T1, Sterol O-acyltransferase 1 (Rattus norvegicus) (UniProt O70536); assay: In vitro inhibitory activity against acyl coenzyme A:cholesterol acyltransferase (ACAT); set-up: concentration or dose not given beside the values; details: concentration not given here
T1 sequence (whole entry): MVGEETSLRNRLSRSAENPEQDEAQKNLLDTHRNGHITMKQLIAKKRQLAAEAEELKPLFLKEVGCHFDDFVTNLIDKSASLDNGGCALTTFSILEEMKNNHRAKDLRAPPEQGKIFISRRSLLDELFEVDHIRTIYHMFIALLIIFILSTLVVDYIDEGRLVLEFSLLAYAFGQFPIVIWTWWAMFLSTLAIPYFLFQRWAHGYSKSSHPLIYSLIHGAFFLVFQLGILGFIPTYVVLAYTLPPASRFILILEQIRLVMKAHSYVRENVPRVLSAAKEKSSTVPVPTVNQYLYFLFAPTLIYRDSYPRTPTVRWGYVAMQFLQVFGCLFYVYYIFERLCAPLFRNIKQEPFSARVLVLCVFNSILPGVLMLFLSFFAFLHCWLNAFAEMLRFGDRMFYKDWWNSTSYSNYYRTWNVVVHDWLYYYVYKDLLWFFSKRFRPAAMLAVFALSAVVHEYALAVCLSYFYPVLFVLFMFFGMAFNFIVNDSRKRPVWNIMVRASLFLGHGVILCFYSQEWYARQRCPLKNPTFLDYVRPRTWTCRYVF
Procedure, shortened: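 ACAT enzyme from rat adrenal homogenate in 0.2 M KH2PO4 buffer pH 7.4, 1000g 15 min 5 °C supernatant (microsomal fraction). Supernatant + BSA (50 mg/mL) + compound at final 5.2 μg/mL + buffer preincubated 10 min 37 °C; [14C]oleoyl-CoA (0.4 μCi) added, 30 min 37 °C. Lipids extracted, TLC; cholesteryl ester zone counted. Mean % inhibition vs no-compound control; Student's t test.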

Rattus norvegicus [10] = assay: In vivo Triglyceride lowering activity at dose as 0.03 % of the diet.; format: functional; procedure, shortened: as §1
Rattus norvegicus [11] = assay: In vivo Sterol lowering activity at dose as 0.03 % of the diet; format: functional; procedure, shortened: as §1
Rattus norvegicus [12] = assay: In vivo triglyceride lowering activity, dosed at 0.10 % of the diet.; format: functional; procedure, shortened: as §1
Rattus norvegicus [13] = assay: In vivo Triglyceride lowering activity at dose as 0.01 % of the diet; format: functional; procedure, shortened: as §1
Rattus norvegicus [14] = assay: In vivo Sterol lowering activity at dose as 0.03 % of the diet.; format: functional; procedure, shortened: as §1
Rattus norvegicus [15] = assay: In vivo Sterol lowering activity at dose as 0.10 % of the diet.; format: functional; procedure, shortened: as §1
Rattus norvegicus [16] = assay: In vivo triglyceride lowering activity, dosed at 0.03 % of the diet; format: functional; procedure, shortened: as §1

| Compound | Diet (Rattus norvegicus [1]) [%] | Diet (Rattus norvegicus [2]) | Diet (Rattus norvegicus [3]) [%] | serum sterol, percent of control (Rattus norvegicus [4]) [%] | Diet (Rattus norvegicus [5]) [%] | serum triglycerides, percent of control (Rattus norvegicus [6]) [%] | serum sterol, percent of control (Rattus norvegicus [7]) [%] | Diet (Rattus norvegicus [8]) [%] | inhibition [9] [%] | Diet (Rattus norvegicus [10]) [%] | Diet (Rattus norvegicus [11]) [%] | Diet (Rattus norvegicus [12]) [%] | Diet (Rattus norvegicus [13]) [%] | serum sterol level, percent of control (Rattus norvegicus [14]) [%] | serum sterol, percent of control (Rattus norvegicus [15]) [%] | serum triglycerides, percent of control (Rattus norvegicus [16]) [%] |
| --- | --- | --- | --- | --- | --- | --- | --- | --- | --- | --- | --- | --- | --- | --- | --- | --- |
| CCCCCCCCCCCCCCCNc1ccc(C(=O)OCC)cc1 | 88 | <76% | <84 | 86 | <91 | <62 |  |  |  |  |  |  |  |  |  |  |
| CCCCCCCC/C=C\CCCCCCCCNc1ccc(C(=O)O)cc1 | <72 | <58% | 85 | <75 | <88 | <63 |  |  |  |  |  |  |  |  |  |  |
| CCOC(=O)c1ccc(NCCCc2ccc([N+](=O)[O-])cc2)cc1 |  |  |  | 85 |  |  | 85 | 81 | 19 | 84 | 81 | 73 |  |  |  |  |
| CCOC(=O)c1ccc(NCCCc2ccccc2[N+](=O)[O-])cc1 |  |  |  |  |  |  | 93 |  | 9 | 83 |  | 68 | 70 | 96 | 89 |  |
| CCCCCCCCCCCCCCCCCCCNc1ccc(C(=O)O)cc1 | <52 | <46% | 96 | 100 | 90 | <46 |  |  |  |  |  |  |  |  |  |  |
| O=C(O)c1ccc(NCCCCCCc2cccs2)cc1 |  |  |  | 76 |  | 57 | 90 |  | 31 |  | 83 |  | 58 |  |  | 63 |
| CCCCCCNc1ccc(C(=O)OCC)cc1 |  | 76% and 73% | 80 |  | 79 |  |  |  |  |  |  | 86 |  |  | 87 |  |
| O=C(OCC(O)CO)c1ccc(NCCCc2ccc(Cl)cc2)cc1 (configuration not stated) |  |  |  | 81 |  | 57 | 97 | 78 | 17 | 63 | 88 |  |  |  |  |  |
| O=C(O)c1ccc(NCc2ccc(Cl)cc2)cc1 |  |  |  | 71 |  | 52 | 89 | 98 |  | 72 | 80 |  |  |  |  |  |
| CCCCCCCCCCCCCCNc1ccc(C(=O)O)cc1 | <65 | <50% | 90 | 89 | 93 | <53 |  |  |  |  |  |  |  |  |  |  |
| O=C([O-])c1ccc(NCc2ccc(Cl)cc2)cc1.[Na+] |  |  |  |  |  | 67 | 91 | 70 |  |  | 90 |  |  |  | 83 | 61 |
| CCOC(=O)c1ccc(NC(=O)CCCCC(=O)c2ccc(Cl)cc2)cc1 |  |  |  |  |  |  | 90 | 110 | 37 | 131 |  | 96 |  | 88 | 90 |  |
| CCCCCCCCC/C=C/CCCNc1ccc(C(=O)OCC)cc1 |  |  | <85 | <83 | <88 | 79 |  |  | < 51 |  |  |  | 78 |  |  | 75 |
| CCOC(=O)c1ccc(NCCCc2cccc(Br)c2)cc1 |  |  |  |  |  |  | 84 | 74 | 50 |  | 84 | 63 |  |  | 94 | 60 |
| O=C(CCCCCc1ccc(Cl)cc1)Nc1ccc(C(=O)O)cc1 |  |  |  |  |  |  | 86 | 96 | 18 | 104 |  | 90 |  | 93 | 99 |  |

— ChEMBL document CHEMBL1122501, “Potential antiatherosclerotic agents. 2. (Aralkylamino)- and (alkylamino) benzoic acid analogues of cetaben” (1983)
